According to ChEMBL document CHEMBL4706532, “New Seco-DSP derivatives as potent chemosensitizers” (Eur J Med Chem, 2020):

What was measured:
[1] = Cytotoxicity against human KB-VIN cells assessed as reduction in cell viability at 10 uM incubated for 48 hrs by MTT assay; type: cell-based
Outline: (§1)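 Cells plated at 3~5 × 10^3 per well and allowed 24 h before exposure to compound or DMSO (negative control) for 48 h. A2780/T and KB-VIN were grown in DMEM/F12 with 10% FBS, and HUVEC, HOSEC and T29 in RPMI-1640 with 10% FBS, all at 37 °C under 5% CO₂. MTT was added for 4 h, formazan dissolved in DMSO and absorbance read at 490 nm. Inhibition was calculated relative to DMSO and blank.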

[2] = test system: HUVEC; experiment: Cytotoxicity against human HUVEC cells assessed as reduction in cell viability at 10 uM incubated for 48 hrs by MTT assay; type: cell-based
Outline: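 Cells plated at 3~5 × 10^3 per well and allowed 24 h before exposure to compound or DMSO (negative control) for 48 h. MTT was added for 4 h, formazan dissolved in DMSO and absorbance read at 490 nm. Inhibition was calculated relative to DMSO and blank.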

[3] = Reversal of multidrug resistance activity in P-gp overexpressing human A2780T cells assessed as potentiation of PTX-induced cytotoxicity by measuring reversal ratio at 10 uM incubated for 48 hrs in presence of paclitaxel by MTT assay; type: functional, A2780/Taxol
Outline: (§2)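 Resistant cells were plated at 3~5 × 10^3 per well, given 24 h, then co-treated with test compound plus a range of anticancer drug concentrations (PTX for A2780/T, VCR for KB-VIN, cisplatin for A2780/CDDP) or DMSO for 48 h. Read-out was by MTT, 4 h at 37 °C, with absorbance at 490 nm. Reversal ratio = IC50 (drug alone) / IC50 (drug with compound).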

[4] = test system: A2780/Taxol; experiment: Cytotoxicity against human A2780T cells assessed as reduction in cell viability at 10 uM incubated for 48 hrs by MTT assay; type: cell-based; outline: as §1
[5] = Reversal of multidrug resistance activity in P-gp overexpressing human KB-VIN cells assessed as potentiation of VCR-induced cytotoxicity by measuring reversal ratio at 10 uM incubated for 48 hrs in presence of VCR by MTT assay; type: functional; outline: as §2
[6] = Reversal of multidrug resistance activity in human A2780/CDDP cells assessed as potentiation of CDDP-induced cytotoxicity by measuring reversal ratio at 10 uM incubated for 48 hrs in presence of CDDP by MTT assay; type: functional; outline: as §2
[7] = Cytotoxicity against human HOSEC cells assessed as reduction in cell viability at 10 uM incubated for 48 hrs by MTT assay; type: cell-based; settings: hose; outline: as §1
[8] = Cytotoxicity against human T29 cells assessed as reduction in cell viability at 10 uM incubated for 48 hrs by MTT assay; type: cell-based; settings: t29, 48 h; outline: as §1

| SMILES | Activity [1] | Activity [2] | Ratio [3] | Activity [4] | Ratio [5] | Ratio [6] | Activity [7] | Activity [8] |
| --- | --- | --- | --- | --- | --- | --- | --- | --- |
| CCc1cc(=O)c2ccc(OC(C)C)c(COC(=O)/C=C/c3ccccc3)c2o1 | Non-Toxic | Non-Toxic | 685 | Non-Toxic | 466 | 0.81 | Non-Toxic | Non-Toxic |
| CCc1cc(=O)c2ccc(OC)c(COC(=O)/C=C/c3ccccc3)c2o1 | Non-Toxic | Non-Toxic | 427 | Non-Toxic | 343 |  | Non-Toxic | Non-Toxic |
| CCc1cc(=O)c2ccc(OC)c(COC(=O)Cc3cc(OC)c(OC)c(OC)c3)c2o1 |  | Non-Toxic | 54 | Toxic |  |  | Non-Toxic | Non-Toxic |
| CCc1cc(=O)c2ccc(OC)c(COC(=O)c3ccc(F)cc3)c2o1 |  | Non-Toxic | 53 | Non-Toxic |  |  | Non-Toxic | Non-Toxic |
| CCc1cc(=O)c2ccc(OC)c(COC(=O)c3ccc(Cl)c([N+](=O)[O-])c3)c2o1 |  | Non-Toxic | 14 | Non-Toxic |  |  | Toxic | Toxic |
| CCc1cc(=O)c2ccc(OC(C)C)c(COC(=O)/C=C/c3ccc(OC)cc3)c2o1 | Non-Toxic | Non-Toxic | 490 | Non-Toxic | 342 | 0.97 | Non-Toxic | Non-Toxic |
| CCc1cc(=O)c2ccc(OC)c(COC(=O)c3cc(OC)c(OC)cc3OC)c2o1 | Non-Toxic | Non-Toxic | 284 | Non-Toxic | 579 |  | Non-Toxic | Non-Toxic |
| CCc1cc(=O)c2ccc(OC(C)C)c(COC(=O)c3cc(OC)c(OC)c(OC)c3)c2o1 |  | Non-Toxic | 503 | Non-Toxic |  | 0.99 | Non-Toxic | Non-Toxic |
| CCc1cc(=O)c2ccc(OC)c(COC(=O)c3cc([N+](=O)[O-])ccc3Cl)c2o1 |  | Non-Toxic | 57 | Non-Toxic |  |  | Non-Toxic | Non-Toxic |
| CCOc1ccc2c(=O)cc(CC)oc2c1COC(=O)c1cc(OC)c(OC)c(OC)c1 | Non-Toxic | Non-Toxic | 457 | Non-Toxic | 248 | 1.05 | Non-Toxic | Non-Toxic |
| CCc1cc(=O)c2ccc(OC)c(COC(=O)c3cccc(OC)c3)c2o1 |  | Non-Toxic | 147 | Non-Toxic |  |  | Non-Toxic | Non-Toxic |
| CCc1cc(=O)c2ccc(OC)c(COC(=O)c3ccc(Cl)cc3Cl)c2o1 |  | Non-Toxic | 126 | Non-Toxic |  |  | Non-Toxic | Non-Toxic |
| CCc1cc(=O)c2ccc(OC)c(COC(=O)c3ccc(N)c(C)c3)c2o1 |  | Non-Toxic | 177 | Non-Toxic |  |  | Non-Toxic | Non-Toxic |
| CCc1cc(=O)c2ccc(OC)c(COC(=O)/C=C/c3ccc(OC)cc3)c2o1 | Non-Toxic | Non-Toxic | 414 | Toxic | 420 |  | Toxic | Toxic |
| CCCCCc1ccc(C(=O)OCc2c(OC)ccc3c(=O)cc(CC)oc23)cc1 |  | Non-Toxic | 173 | Non-Toxic |  |  | Non-Toxic | Non-Toxic |
| CCc1cc(=O)c2ccc(OC)c(COC(=O)/C=C/c3ccc(Cl)cc3)c2o1 |  | Non-Toxic | 53 | Non-Toxic |  |  | Non-Toxic | Non-Toxic |
| CCc1cc(=O)c2ccc(OC)c(COC(=O)c3ccc(C#N)cc3)c2o1 |  | Non-Toxic | 8 | Non-Toxic |  |  | Toxic | Toxic |
| CCc1cc(=O)c2ccc(OC)c(COC(=O)c3ccccc3Br)c2o1 |  | Non-Toxic | 23 | Toxic |  |  | Non-Toxic | Non-Toxic |
| CCc1cc(=O)c2ccc(OC)c(COC(=O)c3ccc(C(C)(C)C)cc3)c2o1 |  | Non-Toxic | 158 | Toxic |  |  | Non-Toxic | Non-Toxic |
| CCOc1ccc2c(=O)cc(CC)oc2c1COC(=O)c1cc(OC)c(OC)cc1OC |  | Non-Toxic | 457 | Non-Toxic |  | 0.88 | Non-Toxic | Non-Toxic |
| CCc1cc(=O)c2ccc(OC)c(COC(=O)c3ccc(OC)c(OC)c3)c2o1 | Non-Toxic | Non-Toxic | 260 | Toxic | 105 |  | Non-Toxic | Non-Toxic |
| CCc1cc(=O)c2ccc(OC)c(COC(=O)c3ccccc3[N+](=O)[O-])c2o1 |  | Non-Toxic | 172 | Non-Toxic |  |  | Non-Toxic | Non-Toxic |
| CCc1cc(=O)c2ccc(OC)c(COC(=O)c3cccc(N(C)C)c3)c2o1 | Non-Toxic | Non-Toxic | 484 | Non-Toxic | 234 | 0.81 | Non-Toxic | Non-Toxic |
| CCc1cc(=O)c2ccc(OC)c(COC(=O)Cc3ccc(Cl)cc3)c2o1 |  | Non-Toxic | 89 | Non-Toxic |  |  | Non-Toxic | Non-Toxic |
| CCOc1ccc2c(=O)cc(CC)oc2c1COC(=O)c1ccc(C#N)cc1 |  | Non-Toxic | 20 | Toxic |  |  | Non-Toxic | Non-Toxic |
| CCc1cc(=O)c2ccc(OC)c(COC(=O)Cc3ccccc3C)c2o1 |  | Non-Toxic | 99 | Non-Toxic |  |  | Non-Toxic | Non-Toxic |
| CCc1cc(=O)c2ccc(OC)c(COC(=O)c3c(F)cccc3F)c2o1 |  | Non-Toxic | 43 | Non-Toxic |  |  | Non-Toxic | Non-Toxic |
| CCc1cc(=O)c2ccc(OC)c(COC(=O)c3cc(OC)c(OC)c(OC)c3)c2o1 | Non-Toxic | Non-Toxic | 537 | Non-Toxic | 424 | 0.81 | Non-Toxic | Non-Toxic |
| CCCc1ccc(C(=O)OCc2c(OC)ccc3c(=O)cc(CC)oc23)cc1 |  | Non-Toxic | 36 | Toxic |  |  | Non-Toxic | Non-Toxic |
| CCc1cc(=O)c2ccc(OC(C)C)c(COC(=O)c3ccc(C#N)cc3)c2o1 |  | Non-Toxic | 10 | Toxic |  |  | Non-Toxic | Non-Toxic |
